Source: ChEMBL document CHEMBL4613300, “Pharmacophore-Based Virtual Screening for Identification of Negative Modulators of GLI1 as Potential Anticancer Agents” (ACS Med Chem Lett, 2020)
The source made the active and inactive calls. The calls are words filed in the database; no cut-off is given here.

How the values were obtained:
A-375 [1] = experiment: Antiproliferative activity against human A375 cells assessed as reduction in cell viability incubated for 72 hrs by trypan blue or crystal violet staining based assay; format: functional; conditions: Homo sapiens, A-375, 72 h; read-out: IC50
Daoy = experiment: Antiproliferative activity against human DaOY cells assessed as reduction in cell viability incubated for 72 hrs by trypan blue or crystal violet staining based assay; format: functional; conditions: Homo sapiens, Daoy, 72 h; read-out: IC50
[2] = molecular target: T1, Zinc finger protein GLI1 (Mus musculus) (UniProt P47806); experiment: Inhibition of GLI1 transcriptional activity in HH-responsive mouse NIH3T3 cells assessed as reduction in GLI1 protein expression at 5 uM incubated for 48 hrs in presence of SAG by Western blot analysis; format: cell-based
T1 sequence (whole entry): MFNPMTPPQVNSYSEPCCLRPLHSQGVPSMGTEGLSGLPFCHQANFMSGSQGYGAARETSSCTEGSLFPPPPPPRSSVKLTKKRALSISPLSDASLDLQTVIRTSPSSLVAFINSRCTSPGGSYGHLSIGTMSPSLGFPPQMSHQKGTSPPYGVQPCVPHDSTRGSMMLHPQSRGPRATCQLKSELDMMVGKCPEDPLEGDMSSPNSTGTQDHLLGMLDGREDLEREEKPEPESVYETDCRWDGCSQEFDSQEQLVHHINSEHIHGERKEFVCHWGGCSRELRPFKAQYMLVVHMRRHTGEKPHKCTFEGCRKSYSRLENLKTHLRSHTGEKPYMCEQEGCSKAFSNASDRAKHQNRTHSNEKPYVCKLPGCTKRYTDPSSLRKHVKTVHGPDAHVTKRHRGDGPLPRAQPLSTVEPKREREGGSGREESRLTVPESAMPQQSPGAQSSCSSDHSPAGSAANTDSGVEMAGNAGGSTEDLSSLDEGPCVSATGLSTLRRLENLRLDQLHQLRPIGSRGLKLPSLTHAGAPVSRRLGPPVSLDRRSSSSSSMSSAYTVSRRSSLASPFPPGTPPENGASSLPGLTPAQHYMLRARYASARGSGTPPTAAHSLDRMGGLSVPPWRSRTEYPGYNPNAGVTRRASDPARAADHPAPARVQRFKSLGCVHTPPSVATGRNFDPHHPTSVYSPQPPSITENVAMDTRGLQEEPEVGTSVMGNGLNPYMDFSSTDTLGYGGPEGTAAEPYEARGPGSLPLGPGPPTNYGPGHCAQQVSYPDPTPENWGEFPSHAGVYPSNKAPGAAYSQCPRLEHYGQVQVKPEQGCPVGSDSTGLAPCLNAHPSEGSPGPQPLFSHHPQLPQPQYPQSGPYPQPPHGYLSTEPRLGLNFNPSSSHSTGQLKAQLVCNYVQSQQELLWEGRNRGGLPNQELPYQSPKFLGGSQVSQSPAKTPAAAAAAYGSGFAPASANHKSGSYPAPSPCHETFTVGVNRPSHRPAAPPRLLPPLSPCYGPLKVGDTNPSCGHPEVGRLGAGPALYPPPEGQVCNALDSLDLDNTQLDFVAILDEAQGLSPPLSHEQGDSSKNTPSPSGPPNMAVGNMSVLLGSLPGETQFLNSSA
Outline: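 Murine NIH3T3 cells given 100 nM SAG plus compound (5 μM) or DMSO for 48 h. Endogenous GLI1 protein measured by Western blot with HSP90 as loading control, band quantified against SAG-treated cells.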

[3] = molecular target: T1, Zinc finger protein GLI1 (Mus musculus); experiment: Inhibition of GLI1 transcriptional activity in HH-responsive mouse NIH3T3 cells assessed as reduction in SAG-induced luciferase activity at 5 uM incubated for 48 hrs by luciferase reporter gene assay relative to control; format: cell-based
Outline: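 HH-responsive NIH3T3 cells carrying a GLI-dependent firefly luciferase reporter with renilla control, treated 48 h with 100 nM SAG plus compound (5 μM). Firefly/renilla ratio normalised to SAG-only cells set at 100%, reported as percent inhibition.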

[4] = molecular target: T2, Zinc finger protein GLI1 (Homo sapiens) (UniProt P08151); experiment: Inhibition of GLI1 transcriptional activity in human A375 cells assessed as downregulation of GLI1 mRNA expression at 5 uM incubated for 48 hrs by qPCR analysis; format: cell-based; conditions: A-375
T2 sequence (whole entry): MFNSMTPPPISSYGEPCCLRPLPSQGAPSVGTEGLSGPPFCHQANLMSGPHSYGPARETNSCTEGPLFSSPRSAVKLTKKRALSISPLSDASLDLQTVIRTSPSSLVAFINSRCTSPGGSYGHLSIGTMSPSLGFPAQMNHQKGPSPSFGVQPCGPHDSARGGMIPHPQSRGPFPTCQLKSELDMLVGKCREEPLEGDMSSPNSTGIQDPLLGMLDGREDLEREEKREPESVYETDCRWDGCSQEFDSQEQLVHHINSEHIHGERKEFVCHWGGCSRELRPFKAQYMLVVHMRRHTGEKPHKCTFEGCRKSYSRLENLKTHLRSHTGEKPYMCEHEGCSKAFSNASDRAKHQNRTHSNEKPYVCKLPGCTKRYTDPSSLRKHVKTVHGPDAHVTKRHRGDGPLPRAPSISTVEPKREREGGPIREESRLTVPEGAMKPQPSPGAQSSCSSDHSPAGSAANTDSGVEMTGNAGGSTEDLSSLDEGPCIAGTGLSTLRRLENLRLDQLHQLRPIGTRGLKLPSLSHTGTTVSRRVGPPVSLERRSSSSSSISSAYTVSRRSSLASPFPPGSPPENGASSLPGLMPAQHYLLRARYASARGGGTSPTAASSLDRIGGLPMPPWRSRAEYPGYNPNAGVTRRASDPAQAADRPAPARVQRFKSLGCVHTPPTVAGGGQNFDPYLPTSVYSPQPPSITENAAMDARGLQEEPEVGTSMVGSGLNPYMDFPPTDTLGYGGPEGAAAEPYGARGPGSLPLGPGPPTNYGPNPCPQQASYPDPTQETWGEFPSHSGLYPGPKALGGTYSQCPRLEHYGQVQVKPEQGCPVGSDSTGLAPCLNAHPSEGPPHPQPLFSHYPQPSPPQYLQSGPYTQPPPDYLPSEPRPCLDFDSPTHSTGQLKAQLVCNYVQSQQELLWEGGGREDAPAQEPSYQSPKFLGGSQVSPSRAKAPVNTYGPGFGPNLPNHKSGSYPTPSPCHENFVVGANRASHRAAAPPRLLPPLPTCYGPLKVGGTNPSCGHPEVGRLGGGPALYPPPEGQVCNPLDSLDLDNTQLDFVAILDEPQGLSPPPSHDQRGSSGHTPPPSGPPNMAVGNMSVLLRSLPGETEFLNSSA
Outline: (§1)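 A375 cells treated with compound (5 μM) or DMSO for 48 h. mRNA measured by qPCR as gene/(mean of HPRT and EIF2α) ratio, DMSO control set to 1. Mean ± SD.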

[5] = molecular target: T2, Zinc finger protein GLI1 (Homo sapiens); experiment: Inhibition of GLI1 transcriptional activity in human A375 cells assessed as downregulation of PTCH1 mRNA expression at 5 uM incubated for 48 hrs by qPCR analysis; format: cell-based; conditions: A-375; outline: as §1
[6] = molecular target: T2, Zinc finger protein GLI1 (Homo sapiens); experiment: Inhibition of GLI1 transcriptional activity in human A375 cells assessed as downregulation of HIP1 mRNA expression at 5 uM incubated for 48 hrs by qPCR analysis; format: cell-based; conditions: A-375; outline: as §1
[7] = molecular target: T2, Zinc finger protein GLI1 (Homo sapiens); experiment: Inhibition of GLI1 transcriptional activity in human A375 cells assessed as downregulation of GLI2 mRNA expression at 5 uM incubated for 48 hrs by qPCR analysis; format: cell-based; conditions: A-375; outline: as §1
[8] = molecular target: T2, Zinc finger protein GLI1 (Homo sapiens); experiment: Inhibition of GLI1 transcriptional activity in human A375 cells assessed as downregulation of Cyclin D1 mRNA expression at 5 uM incubated for 48 hrs by qPCR analysis; format: cell-based; conditions: A-375; outline: as §1
A-375 [9] = experiment: Antiproliferative activity against human A375 cells transfected with lentivrus-encoding shRNA against GLI1 assessed as reduction in cell viability incubated for 72 hrs by trypan blue or crystal violet staining based assay; format: functional
Outline: (§2)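 A375 melanoma cells transduced with control lentivirus (LV-c), LV-shGLI1 or LV-shGLI2, with knockdown checked by Western blot (HSP90 loading control). Cells treated with DMSO or compound at the indicated doses for 72 h, then viability read. Values are mean ± SD of at least three independent experiments.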

MCF-10A = experiment: Cytotoxicity against human MCF10A cells assessed as reduction in cell viability incubated for 72 hrs by trypan blue or crystal violet staining based assay
A-375 [10] = experiment: Antiproliferative activity against human A375 cells transfected with lentivrus-encoding shRNA against GLI2 assessed as reduction in cell viability incubated for 72 hrs by trypan blue or crystal violet staining based assay; format: functional; outline: as §2

CCOC(=O)c1c(-c2ccccc2)csc1NC(NC(=O)CC)C(Cl)(Cl)Cl (configuration not stated)
IC50 (A-375 [1]): 4.1 µM | IC50 (Daoy): 6 µM | inhibition [2]: Active | inhibition [3]: 42% | inhibition [4]: Active | inhibition [5]: Active | inhibition [6]: Active | inhibition [7]: Active | inhibition [8]: Active | Activity (A-375 [9]): inactive | Activity (MCF-10A): Non-Toxic | Activity (A-375 [10]): inactive
